Series [1] concerns Plasmodium berghei. Kind of series: Antimalarial activity against Plasmodium berghei infected in mouse assessed as change in mean survival time at 20 mg/kg, sc by Rane test. The series is classed as functional. As to conditions: route subcutaneous. In outline: (§1)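 Mice were infected with P. berghei 3 days before drug. The compound was usually given subcutaneously in sesame or peanut oil at 20 to 640 mg/kg. Activity was read as the extension of mean survival time (ΔMST, days) of treated mice over infected controls.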

For series [2], the system named is Plasmodium berghei. Kind of series: Antimalarial activity against Plasmodium berghei infected in mouse assessed as change in mean survival time at 40 mg/kg, sc by Rane test. As to conditions: route subcutaneous. The series is classed as functional. Put shortly: as §1
The subject of series [3] is Plasmodium berghei. Kind of series: Antimalarial activity against Plasmodium berghei infected in mouse assessed as change in mean survival time at 80 mg/kg, sc by Rane test. The series is classed as functional. The conditions noted are these: route subcutaneous. Put shortly: as §1
Series [4] has as its system Plasmodium berghei. Kind of series: Antimalarial activity against Plasmodium berghei infected in mouse assessed as disease cure at 160 mg/kg, sc by Rane test. Format: functional, organism-based. On the set-up: dose 160 mg/kg.
Series [5] concerns Plasmodium berghei. Kind of series: Antimalarial activity against Plasmodium berghei infected in mouse assessed as disease cure at 320 mg/kg, sc by Rane test. The series is classed as functional, organism-based. More on the design: dose 320 mg/kg.
The test system of series [6] is Plasmodium berghei. Put plainly: Antimalarial activity against Plasmodium berghei infected in mouse assessed as disease cure at 640 mg/kg, sc by Rane test. Format: functional, organism-based. More on the design: dose 640 mg/kg.
The subject of series [7] is Mus musculus. Kind of series: Toxicity in mouse infected with Plasmodium berghei assessed as animal death at 640 mg/kg, sc. Format: organism-based. On the set-up: dose 640 mg/kg, route subcutaneous. As to conditions: in vivo.
Series [8] relates to Plasmodium cynomolgi. Kind of series: Antimalarial activity against Plasmodium cynomolgi infected in rhesus monkey at 0.50 mg/kg administered daily for 7 days. The series is classed as functional, organism-based. More on the design: dose 0.5 mg/kg.
Series [9] deals with Plasmodium cynomolgi. Kind of series: Antimalarial activity against Plasmodium cynomolgi infected in rhesus monkey assessed as disease cure at 1 mg/kg administered daily for 7 days. The series is classed as functional, organism-based. More on the design: dose 1 mg/kg. In outline:
(§2)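 Rhesus monkeys infected with P. cynomolgi, dosed once daily for 7 days at each listed mg/kg level. Cures were recorded as the number of monkeys cured over the number treated.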

Series [10] relates to Plasmodium berghei. Kind of series: Antimalarial activity against Plasmodium berghei infected in mouse assessed as change in mean survival time at 160 mg/kg, sc by Rane test. The conditions noted are these: route subcutaneous. Format: functional. Put shortly: as §1
The subject of series [11] is Plasmodium berghei. Put plainly: Antimalarial activity against Plasmodium berghei infected in mouse assessed as change in mean survival time at 320 mg/kg, sc by Rane test. Format: functional. The conditions noted are these: route subcutaneous. In outline: as §1
The subject of series [12] is Plasmodium berghei. Put plainly: Antimalarial activity against Plasmodium berghei infected in mouse assessed as change in mean survival time at 640 mg/kg, sc by Rane test. The series is classed as functional. The conditions noted are these: route subcutaneous. Put shortly: as §1
The test system of series [13] is Plasmodium cynomolgi. Put plainly: Antimalarial activity against Plasmodium cynomolgi infected in rhesus monkey at 1 mg/kg administered daily for 7 days. The series is classed as functional, organism-based. More on the design: dose 1 mg/kg.
In series [14] the test system is Plasmodium cynomolgi. Put plainly: Antimalarial activity against Plasmodium cynomolgi infected in rhesus monkey at 0.25 mg/kg administered daily for 7 days. The series is classed as functional, organism-based. More on the design: dose 0.25 mg/kg. Put shortly: as §2
Series [15] deals with Mus musculus. Kind of series: Toxicity in mouse infected with Plasmodium berghei assessed as animal death at 160 mg/kg, sc. The series is classed as organism-based. More on the design: dose 160 mg/kg, route subcutaneous. As to conditions: in vivo.
Series [16] has as its system Mus musculus. Put plainly: Toxicity in mouse infected with Plasmodium berghei assessed as animal death at 320 mg/kg, sc. The conditions noted are these: in vivo. On the set-up: dose 320 mg/kg, route subcutaneous. The series is classed as organism-based.
For series [17], the system named is Plasmodium cynomolgi. Kind of series: Antimalarial activity against Plasmodium cynomolgi infected in rhesus monkey assessed as disease cure at 0.5 mg/kg administered daily for 7 days. The series is classed as functional, organism-based. On the set-up: dose 0.5 mg/kg. In outline:
as §2

Calls of active or inactive are those of the source. The calls are words filed in the database; no cut-off is given here.

In the case of `COc1cc(NC(C)CCCCN)c2nccc(C)c2c1.O=P(O)(O)O` (centres undefined), the figures for the MST in the series on Plasmodium berghei [1], in the series with Plasmodium berghei [2] and in the series with Plasmodium berghei [3] were 5.8 days, 7 days and 10.4 days, respectively. The outcome in the series with Plasmodium berghei [4], in the series on Plasmodium berghei [5], in the series on Plasmodium berghei [6] and in the series on Plasmodium cynomolgi [9] was Active. Further, the Activity entry in the series on Mus musculus [7] is given as “Non-toxic”. Moreover, the outcome in the series on Plasmodium cynomolgi [8] was inactive.

With `COc1cc(NC(C)CCCN)c2nccc(SC)c2c1` (centres undefined), the MST amounted to 0.1 days in the series with Plasmodium berghei [1]; 0.1 days with Plasmodium berghei [2]; 1.3 days in the series with Plasmodium berghei [3]; 3.5 days in the series with Plasmodium berghei [10]; 6.7 days with Plasmodium berghei [11]; 8.1 days in the series with Plasmodium berghei [12]. The result with Plasmodium berghei [5], in the series on Plasmodium berghei [6] and in the series with Plasmodium cynomolgi [13] was inactive.

Consider `COc1cc(NCCCN)c2nccc(C)c2c1.Cl`, for which the figures for the MST in the series with Plasmodium berghei [10] and in the series on Plasmodium berghei [11] were 3.9 days and 5.5 days, respectively. In addition, the Activity result in the series with Mus musculus [7] is recorded as “Toxic”. Besides, the result in the series on Plasmodium cynomolgi [14] was inactive.

As to `COc1cc(NC(C)CCCN)c2ncccc2c1` (centres undefined) [PRIMAQUINE], the MST in the series on Plasmodium berghei [2] amounted to 5 days; in the series with Plasmodium berghei [3], 9.4 days. In addition, the Activity result with Mus musculus [15], in the series with Mus musculus [16] and with Mus musculus [7] was “Toxic” in each case. In addition, in the series on Plasmodium cynomolgi [14], the outcome was inactive. Besides, the outcome with Plasmodium cynomolgi [9] was Active.

Regarding `COc1cc(NC(C)CCCN)c2nccc(C)c2c1` (centres undefined), the MST came to 5.5 days with Plasmodium berghei [3], 9 days in the series with Plasmodium berghei [10] and 10.1 days in the series with Plasmodium berghei [11]. The outcome with Plasmodium berghei [6], with Plasmodium cynomolgi [9] and in the series on Plasmodium cynomolgi [17] was Active. The Activity entry in the series on Mus musculus [7] is listed as “Toxic”.

Consider `COc1cc([N+](=O)[O-])c2nccc(Oc3ccc(Cl)cc3)c2c1`, for which the figures for the MST with Plasmodium berghei [1], in the series with Plasmodium berghei [2] and with Plasmodium berghei [3] were 3.5 days, 6.1 days and 10.1 days, respectively. In addition, the outcome in the series on Plasmodium berghei [4], in the series with Plasmodium berghei [5] and in the series with Plasmodium berghei [6] was Active. In addition, in the series on Mus musculus [7], the Activity entry was “Non-toxic”. Moreover, the outcome in the series on Plasmodium cynomolgi [13] was inactive.

Source of the values: ChEMBL document CHEMBL3272114, “Antimalarials. 10. Synthesis of 4-substituted primaquine analogues as candidate antimalarials” (J Med Chem, 1977).
